From ChEMBL document CHEMBL1147890, “Synthesis of the new pseudo-symmetrical tamoxifen derivatives and their anti-tumor activity” (Bioorg Med Chem Lett, 2007)
Calls of active or inactive are those of the source. The calls are words filed in the database; no cut-off is given here.

Key:
HL-60 [1] = test: Antitumor activity against HL60 cells at 5 uM after 6 hrs by MTT assay; type: functional, Homo sapiens
Method in brief: (§1)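 HL-60 human acute promyelocytic leukemia cells exposed for 0–6 h at final 2.5, 5, 7.5 and 10 µM. Viability read by MTT (mitochondrial succinic dehydrogenase reduces dye to formazan). Growth rate expressed against formazan absorbance at 0 h set to 1.0. SD, n = 5. IC50 taken as median growth-inhibitory concentration at 3 h or 6 h.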

HL-60 [2] = test: Antitumor activity against HL60 cells at 7.5 uM after 6 hrs by MTT assay; type: functional, Homo sapiens; method in brief: as §1
HL-60 [3] = test: Antitumor activity against HL60 cells at 10 uM after 6 hrs by MTT assay; type: functional, Homo sapiens; method in brief: as §1
HL-60 [4] = test: Antitumor activity against HL60 cells after 6 hrs by MTT assay; type: functional, cell-based; settings: Homo sapiens, HL-60, 6 h; method in brief: as §1
HL-60 [5] = test: Antitumor activity against HL60 cells at 5 ug/ml after 4 hrs by MTT assay; type: functional, Homo sapiens
Method in brief: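 HL-60 cells given 5 µg/mL. Viability measured by MTT formazan absorbance after 4 h and expressed relative to the 0 h reading.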

HL-60 [6] = test: Antitumor activity against HL60 cells after 3 hrs by MTT assay; type: functional, cell-based; settings: Homo sapiens, HL-60, 3 h; method in brief: as §1
HL-60 [7] = test: Induction of apoptosis in HL60 cells assessed as DNA fragmentation at 9 uM by agarose gel electrophoresis; type: functional, cell-based; settings: Homo sapiens
Method in brief: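 Apoptosis versus necrosis judged by oligonucleosomal DNA cleavage on agarose gel electrophoresis. HL-60 cells treated 6 h at 9 µM final. Controls were medium only, tamoxifen, ethanol and actinomycin D.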

Compound	Activity (HL-60 [1])	Activity (HL-60 [2])	Activity (HL-60 [3])	IC50 (HL-60 [4])	Activity (HL-60 [5])	IC50 (HL-60 [6])	Activity (HL-60 [7])
CCC(=C(c1ccc(OCCN2CCCC2)cc1)c1ccc(OCCN2CCCC2)cc1)c1ccccc1	>90%	>90%	>90%	3 µM	>90%	4 µM	Active
CCC(=C(c1ccc(OCCN2CCCCC2)cc1)c1ccc(OCCN2CCCCC2)cc1)c1ccccc1		>80%	>80%	5 µM			Active
